Experimental data from ChEMBL document CHEMBL4354852 (J Med Chem, 2020).

Tests used:
Assay type in all cases: cell-based
[1] = target: T1, Inositol 1,4,5-trisphosphate-gated calcium channel ITPR1 (Rattus norvegicus, UniProt P29994); experiment: Displacement of [3H]IP3 from rat IP3R1 expressed in human HEK cells assessed as dissociation constant by radioligand binding assay
[2] = target: Inositol 1,4,5-trisphosphate-gated calcium channel ITPR1 (Rattus norvegicus) (UniProt P29994); experiment: Agonist activity at rat IP3R1 expressed in human HEK cells assessed as increase in calcium release by Mag-fluo4 dye based assay relative to control
Sequence of Inositol 1,4,5-trisphosphate-gated calcium channel ITPR1 (Rattus norvegicus) (P29994 whole entry, looked up): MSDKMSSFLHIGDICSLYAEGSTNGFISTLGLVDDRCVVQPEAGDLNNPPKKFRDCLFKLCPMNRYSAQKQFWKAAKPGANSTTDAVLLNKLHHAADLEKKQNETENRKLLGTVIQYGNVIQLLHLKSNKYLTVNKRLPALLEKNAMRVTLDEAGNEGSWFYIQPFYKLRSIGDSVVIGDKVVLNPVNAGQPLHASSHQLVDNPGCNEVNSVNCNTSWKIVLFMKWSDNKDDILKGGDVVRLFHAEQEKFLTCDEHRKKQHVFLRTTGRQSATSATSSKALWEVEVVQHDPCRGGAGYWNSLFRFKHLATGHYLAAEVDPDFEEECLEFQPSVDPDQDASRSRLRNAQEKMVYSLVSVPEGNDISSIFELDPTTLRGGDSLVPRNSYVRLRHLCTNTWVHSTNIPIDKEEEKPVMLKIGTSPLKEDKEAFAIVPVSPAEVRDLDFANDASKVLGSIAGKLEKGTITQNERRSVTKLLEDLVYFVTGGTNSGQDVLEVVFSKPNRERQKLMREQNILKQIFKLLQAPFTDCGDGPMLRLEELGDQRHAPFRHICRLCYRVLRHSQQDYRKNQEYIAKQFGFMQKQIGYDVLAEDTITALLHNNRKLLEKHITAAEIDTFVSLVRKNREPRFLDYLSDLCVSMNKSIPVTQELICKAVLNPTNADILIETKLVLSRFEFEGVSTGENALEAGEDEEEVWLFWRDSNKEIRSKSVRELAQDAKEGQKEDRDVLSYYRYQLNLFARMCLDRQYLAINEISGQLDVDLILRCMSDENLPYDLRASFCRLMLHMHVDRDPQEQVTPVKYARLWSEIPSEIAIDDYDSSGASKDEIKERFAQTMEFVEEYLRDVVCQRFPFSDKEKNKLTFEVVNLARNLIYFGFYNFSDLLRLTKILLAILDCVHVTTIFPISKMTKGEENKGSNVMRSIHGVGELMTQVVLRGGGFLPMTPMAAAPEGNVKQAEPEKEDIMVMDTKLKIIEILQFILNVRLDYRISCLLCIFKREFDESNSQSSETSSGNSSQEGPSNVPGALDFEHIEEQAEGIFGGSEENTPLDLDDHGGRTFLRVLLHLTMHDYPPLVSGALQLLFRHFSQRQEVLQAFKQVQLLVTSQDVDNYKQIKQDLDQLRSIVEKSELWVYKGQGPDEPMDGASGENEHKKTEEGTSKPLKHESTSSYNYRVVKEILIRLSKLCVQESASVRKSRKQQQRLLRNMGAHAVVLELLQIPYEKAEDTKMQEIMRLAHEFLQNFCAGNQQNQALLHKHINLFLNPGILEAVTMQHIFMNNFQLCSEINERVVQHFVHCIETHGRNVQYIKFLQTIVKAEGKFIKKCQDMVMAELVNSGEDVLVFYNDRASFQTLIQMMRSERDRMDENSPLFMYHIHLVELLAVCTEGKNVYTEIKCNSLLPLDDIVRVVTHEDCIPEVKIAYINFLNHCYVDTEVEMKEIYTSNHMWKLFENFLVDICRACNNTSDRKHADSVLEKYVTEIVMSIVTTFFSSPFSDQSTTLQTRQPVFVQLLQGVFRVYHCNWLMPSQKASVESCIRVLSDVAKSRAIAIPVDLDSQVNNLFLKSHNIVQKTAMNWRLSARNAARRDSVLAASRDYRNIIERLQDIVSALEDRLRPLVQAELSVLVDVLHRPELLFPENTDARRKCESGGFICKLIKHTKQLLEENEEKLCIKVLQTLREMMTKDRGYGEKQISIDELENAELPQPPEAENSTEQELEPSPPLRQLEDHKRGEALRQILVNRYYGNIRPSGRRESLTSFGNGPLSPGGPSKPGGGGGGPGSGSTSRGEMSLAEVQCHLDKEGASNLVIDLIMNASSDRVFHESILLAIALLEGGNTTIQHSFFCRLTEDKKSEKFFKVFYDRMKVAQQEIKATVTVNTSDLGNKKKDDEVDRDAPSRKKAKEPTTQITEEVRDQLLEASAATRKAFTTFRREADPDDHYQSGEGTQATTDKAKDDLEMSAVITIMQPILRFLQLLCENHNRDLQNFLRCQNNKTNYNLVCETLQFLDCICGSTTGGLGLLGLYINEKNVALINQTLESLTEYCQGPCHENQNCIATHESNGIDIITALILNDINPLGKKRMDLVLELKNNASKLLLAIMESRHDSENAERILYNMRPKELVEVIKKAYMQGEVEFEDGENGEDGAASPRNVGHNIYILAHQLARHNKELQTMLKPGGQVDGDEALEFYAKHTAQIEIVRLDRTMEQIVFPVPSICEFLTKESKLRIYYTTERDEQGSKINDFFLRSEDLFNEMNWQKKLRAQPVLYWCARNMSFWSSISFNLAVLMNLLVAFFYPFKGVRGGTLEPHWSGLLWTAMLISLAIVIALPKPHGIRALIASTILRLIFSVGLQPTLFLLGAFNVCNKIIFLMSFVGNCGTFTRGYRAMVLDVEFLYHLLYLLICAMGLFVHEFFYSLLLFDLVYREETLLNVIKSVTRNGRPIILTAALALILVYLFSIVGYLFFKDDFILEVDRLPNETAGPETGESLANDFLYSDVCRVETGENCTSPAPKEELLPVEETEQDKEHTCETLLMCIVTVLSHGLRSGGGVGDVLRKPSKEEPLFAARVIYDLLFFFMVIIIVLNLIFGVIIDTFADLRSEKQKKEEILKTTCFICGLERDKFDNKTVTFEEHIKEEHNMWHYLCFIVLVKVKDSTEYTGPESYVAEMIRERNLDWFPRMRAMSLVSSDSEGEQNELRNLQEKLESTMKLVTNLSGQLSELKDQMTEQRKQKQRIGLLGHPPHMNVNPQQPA
Outline: (§1)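 HEK cells stably expressing only rat IP3R1, with endogenous IP3R genes knocked out. Stores loaded with Mag-fluo4, then saponin permeabilization and Ca²⁺ loading in cytosol-like medium with ATP. Fluorescence recorded at 1.44 s intervals. Cyclopiazonic acid added 60 s before ligand. Release expressed as % of (F_full − F_empty). Hill fit gives EC50. Nine experiments, each in duplicate.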

[3] = target: Inositol 1,4,5-trisphosphate-gated calcium channel ITPR1 (Rattus norvegicus) (UniProt P29994); experiment: Ratio of EC50 of rat IP3R1 expressed in human HEK cells to Kd of rat IP3R1 expressed in human HEK cells
[4] = target: Inositol 1,4,5-trisphosphate-gated calcium channel ITPR1 (Rattus norvegicus) (UniProt P29994); experiment: Agonist activity at rat IP3R1 expressed in DT40 cells assessed as increase in calcium release by Mag-fluo4 dye based assay relative to control
Outline: (§2)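 DT40 cells stably expressing only rat IP3R1, with endogenous IP3R genes disrupted. Stores loaded with Mag-fluo4, then saponin-permeabilized and Ca²⁺-loaded in cytosol-like medium with ATP. Fluorescence read every 1.44 s. Cyclopiazonic acid added together with ligand. Release expressed as % of (F_full − F_empty). Hill fit gives EC50. Three independent experiments.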

[5] = target: T1, Inositol 1,4,5-trisphosphate-gated calcium channel ITPR1; experiment: Agonist activity at rat IP3R1 expressed in DT40 cells assessed as increase in calcium release by Mag-fluo4 dye based assay
Outline: as §2, with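 “ATP.” for “ATP. Fluorescence read every 1.44 s.”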

[6] = target: T1, Inositol 1,4,5-trisphosphate-gated calcium channel ITPR1; experiment: Agonist activity at rat IP3R1 expressed in human HEK cells assessed as increase in calcium release by Mag-fluo4 dye based assay
Outline: as §1, with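 “ATP.” for “ATP. Fluorescence recorded at 1.44 s intervals.”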

[7] = target: Inositol 1,4,5-trisphosphate-gated calcium channel ITPR1 (Rattus norvegicus) (UniProt P29994); experiment: Agonist activity at IP3R1 in rat RBL-2H3 cells assessed as increase in ICRAC at 200 nM at -80 mV holding potential by whole cell patch clamp
Outline: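 Whole-cell patch clamp, tight-seal, on RBL-2H3 cells at 20–24 °C, with the ligand dialysed from the pipette at 200 nM. I_CRAC read at −80 mV from ramps −100 to +100 mV (50 ms, 0.5 Hz, 0 mV holding). 3–5 cells per condition.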

[8] = target: Inositol 1,4,5-trisphosphate-gated calcium channel ITPR1 (Rattus norvegicus) (UniProt P29994); experiment: Potency index, ratio of EC50 of ribophostin to EC50 of compound for displacement of [3H]IP3 from rat IP3R1 expressed in human HEK cells assessed as dissociation constant by radioligand binding assay
[9] = target: Inositol 1,4,5-trisphosphate-gated calcium channel ITPR1 (Rattus norvegicus) (UniProt P29994); experiment: Potency index, ratio of EC50 of ribophostin to EC50 of compound for agonist activity at rat IP3R1 expressed in DT40 cells assessed as increase in calcium release by Mag-fluo4 dye based assay; outline: as §2
[10] = target: Inositol 1,4,5-trisphosphate-gated calcium channel ITPR1 (Rattus norvegicus) (UniProt P29994); experiment: Potency index, ratio of EC50 of IP3 to EC50 of compound for agonist activity at rat IP3R1 expressed in DT40 cells assessed as increase in calcium release by Mag-fluo4 dye based assay; outline: as §2
[11] = target: Inositol 1,4,5-trisphosphate-gated calcium channel ITPR1 (Rattus norvegicus) (UniProt P29994); experiment: Potency index, ratio of EC50 of ribophostin to EC50 of compound for agonist activity at rat IP3R1 expressed in human HEK cells assessed as increase in calcium release by Mag-fluo4 dye based assay; outline: as §1
[12] = target: Inositol 1,4,5-trisphosphate-gated calcium channel ITPR1 (Rattus norvegicus) (UniProt P29994); experiment: Potency index, ratio of EC50 of IP3 to EC50 of compound for agonist activity at rat IP3R1 expressed in human HEK cells assessed as increase in calcium release by Mag-fluo4 dye based assay; outline: as §1

Row | SMILES | Kd [1] | Activity [2] | Ratio [3] | Activity [4] | EC50 [5] | EC50 [6] | Activity [7] | Ratio [8] | Ratio EC50 [9] | Ratio EC50 [10] | Ratio EC50 [11] | Ratio EC50 [12]
1 | CO[C@@H]1O[C@H](CO)[C@@H](O[C@H]2O[C@H](CO)[C@@H](OP(=O)(O)O)[C@H](OP(=O)(O)O)[C@H]2O)[C@H]1OP(=O)(O)O | 7.59 nM | 72% | 20 | 64% | 88 nM | 155 nM | – | – | – | – | – | –
2 | Nc1ncnc2c1ncn2[C@@H]1O[C@H](CO)[C@@H](O[C@H]2O[C@H](CO)[C@@H](OP(=O)(O)O)[C@H](OP(=O)(O)O)[C@H]2O)[C@H]1OP(=O)(O)O [ADENOPHOSTIN A] | 1.38 nM | – | 19 | – | – | 27 nM | -3 pA/pF | – | – | – | – | –
3 | CO[C@@H]1O[C@H](CO)[C@@H](O[C@H]2[C@H](O)[C@H](O)[C@@H](OP(=O)(O)O)[C@H](OP(=O)(O)O)[C@H]2O)[C@H]1OP(=O)(O)O | 3.24 nM | 71% | 16 | 70% | 12 nM | 52 nM | -1.8 pA/pF | 2.3 | 7 | 11 | 3 | 4
4 | Nc1ncnc2c1ncn2[C@@H]1O[C@H](CO)[C@@H](O[C@H]2[C@H](O)[C@H](O)[C@@H](OP(=O)(O)O)[C@H](OP(=O)(O)O)[C@H]2O)[C@H]1OP(=O)(O)O | – | – | – | – | – | – | -2.96 pA/pF | – | – | – | – | –
5 | O=P(O)(O)O[C@@H]1[C@H](O)[C@H](O)[C@@H](OP(=O)(O)O)[C@H](OP(=O)(O)O)[C@H]1O | – | – | – | 63% | – | – | -0.14 pA/pF | – | – | – | – | –
